As usually defined, the IC50 is the concentration needed to halve the response being measured. As usually defined, the Ki is the dissociation constant of the complex between target and ligand, obtained from inhibition or displacement. Lower therefore signals tighter binding.

Among the data in BindingDB's records for doi:10.1021/acs.jmedchem.0c02249 (Lundbeck Research Usa, 2021) are IC50 and Ki values, retold here.

Assay [1] deals with T1, P2X purinoceptor 7 (Mus musculus, UniProt Q9Z1M0).
T1 sequence (Q9Z1M0 whole entry): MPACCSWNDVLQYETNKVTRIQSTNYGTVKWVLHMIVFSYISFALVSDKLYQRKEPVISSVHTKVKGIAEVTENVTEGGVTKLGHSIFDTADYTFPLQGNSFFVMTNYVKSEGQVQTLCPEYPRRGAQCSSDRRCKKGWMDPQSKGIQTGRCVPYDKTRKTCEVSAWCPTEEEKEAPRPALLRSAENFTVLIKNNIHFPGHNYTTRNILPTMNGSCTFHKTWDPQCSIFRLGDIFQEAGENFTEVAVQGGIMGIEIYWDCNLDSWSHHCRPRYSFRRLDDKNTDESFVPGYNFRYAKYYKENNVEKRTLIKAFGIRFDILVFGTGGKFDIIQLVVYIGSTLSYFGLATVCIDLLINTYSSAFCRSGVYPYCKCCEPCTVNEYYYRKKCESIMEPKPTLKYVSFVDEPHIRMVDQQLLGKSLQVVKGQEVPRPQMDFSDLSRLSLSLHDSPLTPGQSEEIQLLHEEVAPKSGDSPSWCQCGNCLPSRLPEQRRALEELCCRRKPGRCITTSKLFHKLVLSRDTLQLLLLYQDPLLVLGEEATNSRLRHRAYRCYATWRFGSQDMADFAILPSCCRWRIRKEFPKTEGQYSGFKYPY
Nature of the assay: Antagonist activity at mouse P2X7 receptor expressed in HEK293 cells assessed as inhibition of BzATP-induced calcium-flux measured after 60 mins by FLIPR analysis. In outline: (§1)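 Stable rat or mouse P2X7 HEK293 cells in HBSS/20 mM HEPES/2.5 mM probenecid/0.05% BSA, pH 7.4, were loaded with Fluo-4 NW (37 °C 30 min, RT 30 min). After 30 min at RT, calcium fluorescence was read by FLIPR; n ≥ 3.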

The target of assay [2] is T2, P2X purinoceptor 7 (Homo sapiens, UniProt Q99572).
T2 sequence (Q99572 whole entry): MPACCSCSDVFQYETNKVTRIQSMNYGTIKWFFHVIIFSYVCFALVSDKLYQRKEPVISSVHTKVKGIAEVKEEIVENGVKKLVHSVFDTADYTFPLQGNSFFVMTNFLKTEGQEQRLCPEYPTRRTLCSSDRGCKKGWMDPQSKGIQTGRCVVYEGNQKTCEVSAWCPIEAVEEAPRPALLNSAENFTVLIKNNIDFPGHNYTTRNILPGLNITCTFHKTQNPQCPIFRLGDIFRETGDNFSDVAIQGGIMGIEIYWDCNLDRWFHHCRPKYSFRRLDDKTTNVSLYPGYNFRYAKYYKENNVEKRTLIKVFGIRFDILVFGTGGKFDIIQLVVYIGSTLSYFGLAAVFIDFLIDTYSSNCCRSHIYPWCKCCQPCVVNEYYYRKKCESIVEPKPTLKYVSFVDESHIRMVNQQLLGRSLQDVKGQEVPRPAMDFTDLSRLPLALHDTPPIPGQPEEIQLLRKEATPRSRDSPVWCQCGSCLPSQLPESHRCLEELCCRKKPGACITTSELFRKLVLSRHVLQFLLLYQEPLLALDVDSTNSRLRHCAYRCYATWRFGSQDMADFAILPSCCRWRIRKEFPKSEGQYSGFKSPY
Description: Antagonist activity at human P2X7 receptor expressed in HEK293 cells assessed as inhibition of BzATP-induced calcium-flux measured after 60 mins by FLIPR analysis.

Assay [3] concerns the target T3, P2X purinoceptor 7 (Rattus norvegicus, UniProt Q64663).
T3 sequence (Q64663 whole entry): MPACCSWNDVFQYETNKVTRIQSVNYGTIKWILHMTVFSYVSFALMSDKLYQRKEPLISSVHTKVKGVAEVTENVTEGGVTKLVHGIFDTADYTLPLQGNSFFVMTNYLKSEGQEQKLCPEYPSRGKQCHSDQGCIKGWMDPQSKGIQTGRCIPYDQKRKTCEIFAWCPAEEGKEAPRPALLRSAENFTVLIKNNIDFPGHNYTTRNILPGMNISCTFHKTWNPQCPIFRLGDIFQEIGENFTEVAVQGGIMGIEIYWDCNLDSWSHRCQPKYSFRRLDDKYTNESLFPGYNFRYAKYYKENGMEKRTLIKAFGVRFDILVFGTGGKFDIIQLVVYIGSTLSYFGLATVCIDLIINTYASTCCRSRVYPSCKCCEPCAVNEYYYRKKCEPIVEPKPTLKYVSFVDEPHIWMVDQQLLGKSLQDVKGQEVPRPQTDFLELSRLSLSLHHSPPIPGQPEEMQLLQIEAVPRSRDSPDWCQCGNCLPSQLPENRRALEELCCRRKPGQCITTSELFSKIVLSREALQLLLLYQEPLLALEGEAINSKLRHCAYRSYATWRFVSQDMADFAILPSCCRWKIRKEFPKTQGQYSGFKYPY
Nature of the assay: Displacement of [3H]-A-804598 from rat P2X7 receptor expressed in HEK293 cell membrane by in vitro binding assay.

Assay [4] concerns the target T3, P2X purinoceptor 7. Description: Antagonist activity at rat P2X7 receptor expressed in HEK293 cells assessed as inhibition of BzATP-induced calcium-flux measured after 60 mins by FLIPR analysis. Summed up: as §1

Regarding `CCOc1ccc(Nc2ccc(/C(=C3C=C/C(=[N+](/CC)Cc4cccc(S(=O)(=O)[O-])c4)C=C/3C)c3ccc(N(CC)Cc4cccc(S(=O)(=O)O)c4)cc3C)cc2)cc1` [E133], the concentration for half-maximal inhibition (IC50) turned out to be 1300 nM on P2X purinoceptor 7 [1], 5.8 µM on P2X purinoceptor 7 [2] and 200 nM at P2X purinoceptor 7 [4]. The same compound returned a Ki at P2X purinoceptor 7 [3] of 1000 nM.
